# High-throughput results: PubChem, several laboratories
# Sampled rows, rich in hits. Any-hit rate of the full collection: about 5.2%.
# PfM18AAP inh: PfM18AAP inhibitors, malaria aminopeptidase, primary screen, biochemical, QFRET, recombinant enzyme; M18 aspartyl aminopeptidase (Plasmodium falciparum 3D7); H-Glu-NHMec fluorogenic cleavage; inhibition, % at 7.35 µM; hit rate 1.2% among 290,000; AID 1822, 2009;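 active = inhibition above the campaign mean inhibition over all tested compounds plus 3 SD, cut at about 28% in these data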;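 also: 0% = plate median of test compound wells and 100% = 2 mM ZnCl2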
# ALR H2O2 inh: inhibitors of human ALR sulfhydryl oxidase, primary screen, biochemical, H2O2 detection, HRP-luminol luminescence, single point. FAD-linked sulfhydryl oxidase ALR (Homo sapiens), P55789. purified ALR, DTT oxidation. inhibition, % (concentration not given with the values). hit rate 3.8% among 290,000. AID 485317, 2010;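 active = mean replicate inhibition above about 79%, with every replicate also reaching it, limit read from the data; inconclusive = only one of the two criteria met; inactive = mean below limit and not every replicate reaching it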
# Target sequence (P55789 whole entry, looked up): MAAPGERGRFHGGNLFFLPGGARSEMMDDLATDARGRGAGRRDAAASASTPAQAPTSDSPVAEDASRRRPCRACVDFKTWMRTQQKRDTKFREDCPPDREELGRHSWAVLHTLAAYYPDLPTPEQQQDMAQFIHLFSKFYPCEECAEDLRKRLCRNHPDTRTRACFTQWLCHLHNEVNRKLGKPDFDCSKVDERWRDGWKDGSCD
# EBNA-1 inh: EBNA-1 DNA-binding inhibitors, primary screen, biochemical, fluorescence polarization. inhibition, % at 14.8 µM. hit rate 0.34% among 300,000; in the data active = inhibition above about 28%
# HCV core dimer: inhibitors of HCV core protein dimerization, primary screen, biochemical, TR-FRET, high-throughput; TR-FRET GST/Flag-core106 dimerization, 1536-well; inhibition, % at 5 µM; hit rate 0.33% among 300,000; AID 1899, 2009;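 active = inhibition above the mean of all tested compounds plus 3 SD, set per screening campaign, cut at about 45% in these data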
#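 Assay system: Tagged HCV core106 pair (GST and Flag) | Buffer or medium: KF-containing HEPES buffer, pH 7.45, DTT, CHAPS, BSA | Also added: Eu donor and XL665 acceptor anti-tag antibodies | Dosing: One concentration, 5 µM, in 0.5% DMSO | Timing: 4 h at 22.5 °C | Technique: TR-FRET 671 and 617 nm emission | Repeats: Singlicate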
# ZTA counter: blocks Epstein-Barr virus ZTA, an EBNA-1 counter-screen; hit rate 0.15% among 320,000; ZTA-DNA binding, fluorescence polarization; inhibition, % at 11 µM; in the data active = inhibition above about 33%
# Target sequence (P03206 whole entry, looked up): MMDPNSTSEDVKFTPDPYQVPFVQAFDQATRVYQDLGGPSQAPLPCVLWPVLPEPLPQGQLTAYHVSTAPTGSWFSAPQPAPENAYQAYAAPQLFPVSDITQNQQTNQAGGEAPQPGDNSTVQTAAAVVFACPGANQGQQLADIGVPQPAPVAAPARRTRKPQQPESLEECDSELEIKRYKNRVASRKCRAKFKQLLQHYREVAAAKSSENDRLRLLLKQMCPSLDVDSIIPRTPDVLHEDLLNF
# HCV NS3 hel inh: inhibitors of HCV NS3 helicase, primary screen, biochemical, Cy5 molecular beacon fluorescence. Hepatitis C virus NS3 helicase. NS3 helicase DNA unwinding. inhibition, % at 10.9 µM. hit rate 0.56% among 290,000;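 active = inhibition above the mean of all tested compounds plus 3 SD, set per campaign, cut at about 35% in these data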;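 also: 0% = DMSO wells and 100% = thioflavine S control wells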
#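 System: Hepatitis C virus NS3 helicase domain fragment enzyme | Reagent: Annealed dual-labelled DNA beacon duplex, ATP-started | Compound dosing: 10.9 µM single point, 0.8% DMSO | Incubation: 1 h reaction at 25 °C, ATP-initiated | Technique: Cy5 fluorescence | Evaluation: Percent inhibition from t60/t0 fluorescence ratio | Benchmarks: Low DMSO, high thioflavine S at 110 µM | Replication: Singlicate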
# * marks the source's active call; other numbers are inactive results; ? = inconclusive; / = no result shown.
SMILES,PfM18AAP inh,ALR H2O2 inh,EBNA-1 inh,HCV core dimer,ZTA counter,HCV NS3 hel inh
CC(=O)c1c(C)oc(C)c1CSCc1ccc(C(=O)O)o1,-23,97*,-8,-4,-10,15
Cc1ccc(-c2nc3ncccn3c2NC2CCCC2)o1,12,99*,4,-13,2,2
Cc1cccc(N2CCN(C(=O)C3CCCN(S(=O)(=O)c4cnc[nH]4)C3)CC2C)c1 (stereo not given),4,99*,-7,0,-5,-5
Cc1ccc(-c2cc(C(=O)N3CCCCCC3)no2)cc1,8,-1,-2,-11,-10,15
COc1ccccc1CNS(=O)(=O)c1c(C)nc2sccn2c1=O,1,-13,22,8,8,11
CN(Cc1ccco1)C(=O)c1ccc(CNS(=O)(=O)c2ccc3c(c2)C(C)(C)C(=O)N3C)cc1,-1,-2,4,-3,14,11
c1ccc(CN2C3=NCCN3c3ccccc32)cc1,-6,96*,1,-3,-1,10
Cc1ccccc1NC(=O)CSc1nn2c(=O)c(C)nnc2s1,6,49,-12,-1,1,-1
Cc1ccn2c(c1)nc(=O)c1cc(S(=O)(=O)N3CCCCC3)ccc12,-5,1,-9,8,-9,2
COc1cc(/C=N/NC(=O)c2ccncc2)ccc1O,7,99*,3,8,3,6
COc1ccc(CC(=O)Nc2ccccc2N2CCCCC2)cc1OC,-5,3,4,1,3,19
Cc1cccc(N2C(=O)/C(=C/c3cccnc3)SC2=S)c1,22,23,5,1,-2,2
COc1ccc(CN2C(=NC(=O)C3CC3)SC3CS(=O)(=O)CC32)cc1OC (stereo not given),-7,2,-9,0,-31,18
CCN(CC)c1ccc(Nc2nc(Cl)ncc2Br)cc1,-26,99*,-15,-15,2,0
COc1ccccc1Nc1c2ccccc2nc2ccccc12,-1,99*,-21,-9,-12,2
Cn1c(=O)[nH]c(=O)c2c1nc(N/N=C/C(Br)=C/c1ccccc1)n2CCO,30*,20,-1,-3,9,-6
CCc1ccc(-c2nc(CSCC(=O)N3CCN(c4ncccn4)CC3)c(C)o2)cc1,-4,97*,6,5,0,-1
CCN1CCN(S(=O)(=O)c2ccc(OC)c(NC(=O)c3ccccc3F)c2)CC1,/,-10,-3,-2,8,/
CCOc1ccc(S(=O)(=O)Nc2ccc(C(=O)NCC(C)(C)N3CCOCC3)cc2)cc1,/,0,-1,0,10,/
CCc1nnc(NC(=O)CSc2ncnc3c2oc2ccccc23)s1,8,14,-7,-9,-6,0
O=c1c2ccccc2[nH]c(=S)n1Cc1ccc2c(c1)OCO2,-12,30,12,-1,16,4
Cc1ccc(NC(=O)NN(C)c2c(Cl)c(Cl)nn2C)cc1,6,0,2,-2,-18,2
Cc1nc(SCc2cccnc2)[nH]c(=O)c1C,-4,99*,-2,-5,-4,7
O=c1c(O[C@@H]2O[C@H](CO)[C@@H](O)[C@H](O)[C@H]2O)c(-c2ccc(O)c(O)c2)oc2cc(O)cc(O)c12,68*,/,/,/,/,7
CCOc1ccc(NC(=O)CN(C)C(=O)c2c(-c3c(F)cccc3Cl)noc2C)cc1OCC,/,-18,-6,-2,-5,/
SMILES,PfM18AAP inh,ALR H2O2 inh,EBNA-1 inh,HCV core dimer,ZTA counter,HCV NS3 hel inh
Cn1c(CNc2nc3ccccc3n2C)nc2ccccc21,-6,-3,-4,1,-26,2
COc1ccccc1NC(=O)CSC1CC(=O)N(c2ccc3c(c2)OCO3)C1=O (stereo not given),-13,100*,-8,3,-10,9
CCN(CC)CC(C)CNC(=O)C1(O)c2ccccc2NC(=O)N1c1ccc(Cl)c(Cl)c1 (stereo not given),4,-21,4,2,-4,3
C=CCC(O)(CC=C)CNC(=O)c1ccc(OC)c(OC2CCN(C(C)=O)CC2)c1,2,4,/,/,/,17
O=C(O)CCC(=O)c1ccc2c(c1)OCCO2,-5,39,9,-6,-11,0
Cc1ccc(-c2nc(CS(=O)CC(=O)NCCN3CCOCC3)c(C)o2)cc1 (stereo not given),0,99*,-11,-12,-16,3
CC(C)NS(=O)(=O)c1ccc(Br)c(C(=O)OC(C)C(=O)NC2CCCCC2C)c1 (stereo not given),/,-1,-3,-7,-10,/
O=C(COc1ccccc1)N1CCN=C1SCc1ccc(F)cc1,-2,98*,-5,6,4,-10
Cc1noc(C(=O)N2CCN(c3ccccc3)CC2)c1Cl,4,96*,-4,-6,-10,-1
Oc1ccc(/C=N/NC(=S)Nc2cccnc2)cc1O,60*,99*,-15,-17,-10,4
FC(F)(F)c1ccc(Cl)c(-n2c(-c3cc(C4CC4)[nH]n3)n[nH]c2=S)c1,10,78*,-3,0,-5,-10
Cc1cc(NC(=O)CSc2ccc3ccccc3c2)no1,4,99*,-10,20,-4,11
COC1CCCCC1Nc1cccc(SC)c1 (stereo not given),3,99*,2,1,-9,1
Nc1ccc2nc(Cc3ccccc3)[nH]c2c1,-3,100*,-10,1,-8,-2
COc1cccc2cc(/C(C)=N/Nc3nc(-c4cc(C)ccc4C)cs3)c(=O)oc12,6,-5,7,76*,6,28
CSc1sc(C(=O)O)c2c1C(=O)CC(C)(C)C2,/,2,3,-6,-8,/
COc1ccc(CC(=O)NNC(=O)c2ccc(Br)o2)cc1,2,-7,-4,-117,9,-7
COCCNC(=O)CNS(=O)(=O)c1ccc2nc(C)sc2c1,5,-5,0,0,15,-10
Cc1ccc(-c2nc(SCC(=O)NCCN3C(=O)CSC3=O)[nH]c2-c2ccc(C)cc2)cc1,7,88*,0,-3,13,-5
C/C(=N\NC(=O)c1ccccc1F)c1ccc2c(c1)Nc1ccccc1S2,10,54,-9,-41,-13,-10
CC1OC(OCC2OC(Oc3c(-c4ccc(O)cc4)oc4cc(O)cc(O)c4c3=O)C(O)C(O)C2O)C(O)C(O)C1O (stereo not given),12,70,-2,-6,0,14
CCCOc1ccc(CC(=O)N/N=C\c2ccc(F)cc2)cc1,-7,-10,11,3,1,-5
CN(C)S(=O)(=O)c1cccc(-c2cn3cc(Cl)ccc3n2)c1,-1,98*,-4,9,7,5
CCCCn1c(N)c(N(CCC(C)C)C(=O)C2CC(=O)N(CCc3ccc(OC)c(OC)c3)C2)c(=O)[nH]c1=O (stereo not given),/,-3,-3,-5,-4,/
COc1cc(C2C(C#N)=C(N)Oc3cc(C)oc(=O)c32)cc2c1OCO2 (stereo not given),3,-9,0,65*,4,13
